Compound activity (PubChem BioAssay)
Hits are enriched below; roughly 2% of the tested compounds scored in any of these assays.
Exocytosis inh = lytic granule exocytosis inhibition. AID 651702. TALL-104 LAMP-1 surface exposure, flow cytometry; cells stimulated with thapsigargin and PMA. 360,000 compounds, 0.66% hits. inhibition, % at 10 µM;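 active = inhibition above about 55%, limit read from the data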
ABCB6 inh 2 = inhibitors of human ABC transporter ABCB6. Q9NP58. K562-ABCB6 porphyrin accumulation, flow cytometry, 1 h; hits give low values. fluorescence ratio to DMSO, % at 10 µM. 360,000 compounds, 0.19% hits. AID 602162;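 active = fluorescence ratio to DMSO below 75%, the collection mean minus 3 SD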;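 also: signal is porphyrin accumulated inside mitochondria; 100% equals median channel fluorescence of DMSO control wells; lower ratio means ABCB6 inhibition with less porphyrin fluorescence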
Target sequence (Q9NP58 whole entry, looked up): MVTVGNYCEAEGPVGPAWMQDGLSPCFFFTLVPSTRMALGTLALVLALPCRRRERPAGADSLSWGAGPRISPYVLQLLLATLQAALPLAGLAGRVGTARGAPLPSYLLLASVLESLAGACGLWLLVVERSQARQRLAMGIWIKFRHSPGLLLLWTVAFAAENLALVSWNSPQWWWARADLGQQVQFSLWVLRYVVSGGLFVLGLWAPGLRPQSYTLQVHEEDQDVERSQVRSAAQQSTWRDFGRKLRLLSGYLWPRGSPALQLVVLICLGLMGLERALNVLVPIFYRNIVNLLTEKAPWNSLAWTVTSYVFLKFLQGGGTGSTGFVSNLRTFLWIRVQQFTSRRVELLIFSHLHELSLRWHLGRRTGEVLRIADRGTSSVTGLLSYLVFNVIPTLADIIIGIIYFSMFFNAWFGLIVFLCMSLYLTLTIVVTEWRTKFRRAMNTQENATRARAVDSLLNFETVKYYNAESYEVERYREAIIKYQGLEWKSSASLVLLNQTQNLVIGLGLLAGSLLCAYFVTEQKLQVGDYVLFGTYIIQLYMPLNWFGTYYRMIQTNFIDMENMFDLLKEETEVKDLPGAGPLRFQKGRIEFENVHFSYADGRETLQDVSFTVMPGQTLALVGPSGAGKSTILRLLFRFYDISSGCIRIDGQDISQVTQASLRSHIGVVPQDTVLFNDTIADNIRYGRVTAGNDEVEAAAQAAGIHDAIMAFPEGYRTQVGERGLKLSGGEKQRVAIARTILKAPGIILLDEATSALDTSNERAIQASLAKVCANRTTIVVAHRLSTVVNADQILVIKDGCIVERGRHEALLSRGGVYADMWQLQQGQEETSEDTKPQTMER
VLA-4 inh = inhibition in a human VLA-4 binding assay; P13612; VLA-4 expressing cells, ligand binding flow cytometry; inhibition, % (about 7 µM as worked out from the volumes in the protocol); 330,000 compounds, 0.2% hits; in the data active = inhibition above about 50%
DAGLB inhibitor = diacylglycerol lipase beta (human) inhibition; 340,000 compounds, 0.059% hits; HEK293T DAGLB membrane lysate, EnzChek fluorogenic substrate; AID 504411; inhibition, % at 5.17 µM; in the data active = inhibition above about 34%;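 also: 0% = enzyme with vehicle and 100% = wells lacking enzyme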
MT1-MMP act inh = inhibitors of human MT1-MMP activation; GFP/RFP ratio change, % at 20 µM; AID 651647; 360,000 compounds, 0.061% hits; P50281; HT1080 RFP-PRO-GFP cells, GFP/RFP ratio fluorescence, overnight; percent of plate control window, DMSO zero;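 active = GFP/RFP ratio change of at least 30% with cell ATP level not reduced by more than half and red fluorescence within 50% of control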
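Test system: HT1080 RFP-PRO-GFP cells; Benchmarks: DMSO and RFP-L50D-GFP cell wells; Timing: cells overnight before dosing, compound overnight, 37 °C, 5% CO2; Compound: one 20 µM compound dose with 1% DMSO; Read-out: GFP/RFP fluorescence ratio.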
FGF22 binding = binders of recombinant human FGF22 by thermal shift; SYPRO orange fluorescence; percent of sucrose octasulfate shift, DMSO zero; activity (Tm shift, normalised), % at 9.99 µM; Q9HCT0; 340,000 compounds, 1.5% hits;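 active = mean Tm shift, scaled 0 neutral to 100 positive control, at about 1.3% or above, every replicate too, limit read from the data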
ABCB6 inh CP1 = blocks the human ABCB6 transporter | shares compounds with ABCB6 inh 2 | K562-ABCB6 porphyrin accumulation, flow cytometry, 1 h; hits give low values | ratio response (% of DMSO), % at 10 µM | 700 tested, under 10 active;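 active = repeat-averaged ratio response below 75% of DMSO, the collection mean minus 3 SD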;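 also: median porphyrin fluorescence at 575 nm with 488 nm excitation from mitochondria; lower ratio means less porphyrin signal so ABCB6 inhibition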
* = called active by the depositor; nt = no result shown.

SMILES	Exocytosis inh	ABCB6 inh 2	VLA-4 inh	DAGLB inhibitor	MT1-MMP act inh	FGF22 binding	ABCB6 inh CP1
Cc1nc(N2CCN(c3ccccc3)CC2)nc2c1C(=O)CCC2	-1.8	55.0*	9.0	-4.3	2.1	nt	99.0
CCCc1ccc(S(=O)(=O)NCc2nnc(SC)n2C)cc1	-11.4	63.0*	-8.1	0.1	-1.6	-0.1	97.0
O=C(C[C@@H]1CC[C@H]2[C@@H](COC[C@@H](O)CN2Cc2cccc(F)c2)O1)NCC1CCCCC1	nt	nt	nt	nt	nt	-0.2	nt
C[C@@H]1CN([C@H](C)CO)C(=O)c2cc(NC(=O)Cn3cnnn3)ccc2O[C@H]1CN(C)S(=O)(=O)c1ccccc1	nt	nt	nt	nt	nt	-0.1	nt
COCc1[nH][nH]c(=O)c1C=Nc1ccccc1	-2.1	90.0	13.8	0.7	-2.5	nt	nt
COc1cc(C2=NOC(C(=O)N3CCCc4ccccc43)C2)cc(OC)c1OC (stereo not given)	6.7	64.0*	2.4	0.6	18.4	nt	100.0
COC(=O)c1ccc(-c2ccc(F)cc2)nc1C	7.4	63.0*	15.7	-11.9	-3.5	nt	99.0
COc1ccc(N(CC(=O)Nc2c(C)n(C)n(-c3ccccc3)c2=O)S(=O)(=O)c2ccc(C)cc2)cc1OC	-5.5	77.0	1.3	-2.2	0.0	0.0	nt
Cc1nn(C)c2ncc(C(=O)c3cc(F)ccc3O)cc12	4.1	95.0	5.5	-1.1	-0.3	nt	nt
COc1ccc(NC(=O)Nc2ccc3c(c2)CC(=O)N([C@@H](C)CO)C[C@@H](C)[C@H](CN(C)Cc2ccc(-c4ccccc4)cc2)O3)cc1	nt	nt	nt	nt	nt	-0.4	nt
C[C@@H]1CN([C@H](C)CO)S(=O)(=O)c2ccc(-c3cccc(F)c3)cc2O[C@H]1CN(C)C(=O)Nc1cc(F)ccc1F	nt	nt	nt	nt	nt	-0.6	nt
Fc1ccccc1OCCCN1CCOCC1	-2.4	74.0*	8.4	-0.7	11.5	nt	99.0
N#CCCN/N=C(\Cc1nc2ccccc2[nH]1)c1ccccc1	2.0	61.0*	-13.8	0.1	-20.7	nt	108.0
COc1ccc(S(=O)(=O)N[C@@H]2CC[C@@H](CC(=O)NCCc3ccncc3)O[C@H]2CO)cc1	nt	nt	nt	nt	nt	-0.6	nt
CCc1nc2ccccc2n1CCc1ccccc1	-1.6	94.0	0.0	-3.8	3.0	0.2	nt
CN1CCN(c2nc3ccccc3nc2C(C#N)C(=O)OC2CCCCC2)CC1 (stereo not given)	2.7	65.0*	-0.8	-2.5	-32.7	nt	99.0
O=C([C@@H]1N[C@@H]2c3ccc(C4=CCCCC4)c(=O)n3C[C@@H]2[C@H]1CO)N1CCC(Cc2ccccc2)CC1	nt	nt	nt	nt	nt	-0.1	nt
CCOc1cc(CNc2ncnc3nc[nH]c23)ccc1OC	-5.0	73.0*	-18.2	1.4	2.1	0.1	100.0
CCCCn1ccnc1C(=O)c1cccc(S(=O)(=O)N2CC(C)CC(C)C2)c1 (stereo not given)	-2.3	74.0*	-8.4	-11.5	-7.7	nt	97.0
COc1ccc(S(=O)(=O)N(C)C[C@@H]2OCCCC[C@@H](C)Oc3ccc(NS(=O)(=O)c4ccc(C)cc4)cc3C(=O)N([C@@H](C)CO)C[C@H]2C)cc1	nt	nt	nt	nt	nt	-0.3	nt
CO[C@@H]1CN(C)C(=O)c2ccc(NC(=O)C3CCCC3)cc2OC[C@H](C)N(C)C[C@H]1C	nt	nt	nt	nt	nt	-0.1	nt
O=[N+]([O-])c1ccc(S(=O)(=O)c2ccccc2)nc1	33.8	101.0	-5.1	-4.8	-2.7	-0.2	nt
CN(C)S(=O)(=O)c1cccc(COc2ccccc2C(=O)Nc2ccccc2)c1	2.7	91.0	3.6	-1.6	3.1	0.2	nt
O=C(CN1CCCCC1)Nc1cccc(Br)c1	-5.9	69.0*	-3.8	0.1	-1.5	nt	98.0
COc1ccc2c3c(n(C)c2c1)[C@H](CO)N(C(=O)c1cnccn1)CC31CN(C(=O)c2ccncc2)C1	nt	nt	nt	nt	nt	0.0	nt
SMILES	Exocytosis inh	ABCB6 inh 2	VLA-4 inh	DAGLB inhibitor	MT1-MMP act inh	FGF22 binding	ABCB6 inh CP1
COc1ccc(C)cc1NC(=O)COCC(=O)O	2.2	69.0*	10.6	-4.8	2.0	nt	101.0
C[C@@H]1CN([C@@H](C)CO)C(=O)c2cc(NC(=O)c3ccncc3)ccc2O[C@@H](C)CCCCO[C@H]1CN(C)S(C)(=O)=O	nt	nt	nt	nt	nt	-0.4	nt
C[C@@H](O)C#Cc1ccc([C@@H]2[C@H](CO)N3CCCCN(C(=O)c4ccc(F)cc4)C[C@@H]23)cc1	nt	nt	nt	nt	nt	-0.2	nt
COc1cc(C(C[N+](=O)[O-])c2c(C)[nH]c3ccccc23)cc(OC)c1OC (stereo not given)	0.4	74.0*	9.4	-0.5	3.7	nt	103.0
COCC(=O)N(C)C[C@@H]1Oc2ncc(C#C[C@@H](C)O)cc2C(=O)N([C@H](C)CO)C[C@H]1C	nt	nt	nt	nt	nt	-0.1	nt
Cc1ccc(S(=O)(=O)Cc2ccc(C(=O)N3CCC(C(N)=O)CC3)o2)cc1	-2.4	55.0*	16.5	-0.1	0.3	0.1	98.0
COc1ccc(NC(=O)Nc2ccc3c(c2)C(=O)N([C@H](C)CO)C[C@@H](C)[C@@H](CN(C)Cc2ccc(C(=O)O)cc2)OCCCC[C@@H](C)O3)cc1	nt	nt	nt	nt	nt	0.0	nt
C[C@@H]1CCCCO[C@H](CN(C)S(=O)(=O)c2ccccc2)[C@H](C)CN([C@H](C)CO)C(=O)c2cc(NS(=O)(=O)c3ccc(F)cc3)ccc2O1	nt	nt	nt	nt	nt	0.4	nt
O=C(Oc1ccc(/C=N/n2cnnc2)cc1)c1cccc([N+](=O)[O-])c1	-1.4	73.0*	-0.8	-1.0	0.9	nt	99.0
CCC(=O)N[C@@H]1CC[C@@H](CCNS(=O)(=O)c2ccc(Cl)cc2)O[C@@H]1CO	nt	nt	nt	nt	nt	-0.1	nt
O=C(O)C1C2CCC(CC2)C1C(=O)O (stereo not given)	-1.3	95.0	nt	-0.5	2.8	-0.1	nt
O=C(CSc1nnc(-c2ccc(F)cc2)o1)Nc1ccc(S(=O)(=O)N2CCCCCC2)cc1	1.5	31.0*	3.6	3.1	4.5	nt	98.0
Cc1cc2ccccc2n2c(SCC(=O)Nc3ccc(S(=O)(=O)N4CCC(C)CC4)cc3)nnc12	13.1	68.0*	11.8	-8.6	4.3	0.1	99.0
COc1ccc([C@@H]2C=C(C(=O)N3CCCCC3)O[C@H](OCc3ccc(CO)cc3)C2)cc1	nt	nt	nt	nt	nt	1.2	nt
COc1ccc2c3c(n(C)c2c1)[C@H](CO)N(Cc1ccncc1)CC31CN(C(=O)C2CC2)C1	nt	nt	nt	nt	nt	-0.1	nt
C[C@H]1CN([C@@H](C)CO)S(=O)(=O)c2ccc(-c3ccccc3F)cc2O[C@@H]1CN(C)C	nt	nt	nt	nt	nt	-0.2	nt
CN(C)C(=O)c1cn(-c2ccccc2)nc1-c1cc2ccccc2o1	1.3	35.0*	2.4	-0.8	-0.9	-0.1	100.0
O=[N+]([O-])c1ccc(NN=Cc2ccccc2O)nc1	4.3	109.0	nt	8.5	12.2	0.3	nt
COc1cc(C(=O)Nc2sc3c(c2C(=O)NCc2ccco2)CCCC3)cc(OC)c1OC	55.0	91.0	-3.7	-5.6	12.3	nt	nt
CC1(C(=O)Nc2ccccc2)Cc2c(-c3ccc4c(c3)OCO4)ccnc2O1 (stereo not given)	5.8	99.0	nt	nt	-0.1	0.1	nt
